SENP6 block = SENP6 protease inhibitors, primary screen, biochemical, luminescence, uHTS. Recombinant SENP6 catalytic domain, aminoluciferin luminescence. actives 1.8% (n = 330,000). Sentrin-specific protease 6 (Homo sapiens), Q9GZR1. inhibition, % at 10 µM. AID 2599, 2010;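 active means inhibition above about 50% at the single tested dose, limit read from the data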
Platelet DG rel = inhibitors of platelet dense granule secretion, primary screen, cell-based, MLPCN, human platelets | human platelet-rich plasma, SFLLRN dense granule ATP release, luminescence | inhibition, %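 (compounds screened at 7.5 µM in platelet-rich plasma)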 | actives 0.22% (n = 300,000) | AID 1663, 2009;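 active means mean replicate score, as percent of positive control, at or above 50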
SENP8 block-1 = human SENP8 protease inhibitors, primary screen, biochemical, fluorescence, Nedd8 protein substrate, uHTS; Sentrin-specific protease 8 (Homo sapiens), Q96LD8; recombinant SENP8; inhibition, % at 20 µM; actives 0.64% (n = 360,000); AID 602440, 2012; in the data active means inhibition mostly above about 40%, no sharp cut-off; inactive means mostly below about 27%
SENP7 block = SENP7 protease inhibitors, primary screen, biochemical, luminescence, uHTS; inhibition, % at 5 µM; recombinant SENP7, Z-RLRGG-aminoluciferin luminescence, 40 min; AID 434973, 2010; actives 1.5% (n = 330,000); Sentrin-specific protease 7 (Homo sapiens), Q9BQF6;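 active means inhibition above about 50% at the single test dose, limit read from the data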
Target sequence (Q9BQF6 706-1050 limits assumed): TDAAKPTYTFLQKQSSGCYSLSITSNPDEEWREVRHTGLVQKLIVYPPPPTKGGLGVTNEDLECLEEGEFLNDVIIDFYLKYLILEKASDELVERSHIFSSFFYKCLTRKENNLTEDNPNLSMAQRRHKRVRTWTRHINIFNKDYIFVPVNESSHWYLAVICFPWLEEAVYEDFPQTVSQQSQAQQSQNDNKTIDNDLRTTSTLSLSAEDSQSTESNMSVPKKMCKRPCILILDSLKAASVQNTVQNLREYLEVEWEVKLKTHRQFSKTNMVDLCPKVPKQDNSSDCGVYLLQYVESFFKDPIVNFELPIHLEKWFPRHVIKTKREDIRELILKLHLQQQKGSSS
SENP8 block-2 = SENP8 protease inhibitors, primary screen, biochemical, luminescence; inhibition, % at 10 µM; Sentrin-specific protease 8 (Homo sapiens), Q96LD8; actives 1.2% (n = 330,000); purified SENP8, Z-RLRGG-aminoluciferin cleavage; in the data active means inhibition above about 50%
SENP1 inh = human SENP1 catalytic domain inhibitors, primary screen, biochemical, FRET, uHTS. Sentrin-specific protease 1 (Homo sapiens), Q9P0U3. recombinant SENP1 catalytic domain, CyPet-SUMO1-YPet FRET cleavage. inhibition, % at 10 µM. actives 0.21% (n = 360,000). AID 624204, 2012;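 active means inhibition at least 30% at 10 µM, raw YFP signal under a set limit, fluorescence ratio 0.5 to 1.5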
Target sequence (Q9P0U3 419-644 limits assumed): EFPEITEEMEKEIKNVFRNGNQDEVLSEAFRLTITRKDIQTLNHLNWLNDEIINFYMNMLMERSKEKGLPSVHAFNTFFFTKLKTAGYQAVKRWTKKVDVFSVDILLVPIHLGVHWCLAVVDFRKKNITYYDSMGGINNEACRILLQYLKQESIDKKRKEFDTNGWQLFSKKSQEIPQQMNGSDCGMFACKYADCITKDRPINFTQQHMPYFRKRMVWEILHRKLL
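Assay system: hSENP1 catalytic domain, recombinant. Amount: SENP1 enzyme, 20 pM final. Schedule: 50 min reaction, RT, dark. Technique: FRET, CFP and YFP emission. Control set: no-enzyme wells low, DMSO-plus-enzyme wells high control.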
SENP8 conf = SENP8 protease inhibitors, retest, confirmation, biochemical, luminescence, single concentration; actives 40% (n = 6,200); shares compounds with SENP7 block; AID 488912, 2010; inhibition, % at 12.5 µM; Recombinant SENP8, Z-RLRGG-aminoluciferin luminescence, 60 min;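 active means mean inhibition across replicates above about 50%, limit read from the data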
SENP6 confirm = SENP6 protease inhibitors, confirmation, biochemical, luminescence, single concentration. actives 58% (n = 6,200). recombinant SENP6, Z-RLRGG-aminoluciferin luminescence. shares compounds with SENP7 block. inhibition, % at 12.5 µM. AID 488915, 2010
SENP7 conf = SENP7 protease inhibitors, retest, confirmation, biochemical, luminescence, single concentration; AID 488917, 2010; actives 69% (n = 6,200); recombinant SENP7, Z-RLRGG-aminoluciferin luminescence, 40 min; shares compounds with SENP7 block; inhibition, % at 12.5 µM
Casp3 SENP sel = caspase-3 protease inhibitors, confirmation, selectivity assay for SENP inhibitor project, biochemical, single concentration; shares compounds with SENP7 block; purified caspase-3, Z-DEVD-aminoluciferin luminescence, 60 min; inhibition, % at 12.5 µM; actives 60% (n = 6,200);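 active means mean inhibition above about 50%, limit read from the data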
Luc interf = luminescence interference (SENP counter-screen) | shares compounds with SENP7 block | Pre-incubated SENP8/Z-RLRGG-aminoluciferin, luciferase luminescence interference | inhibition, % at 12.5 µM | actives 39% (n = 6,200) | AID 488919;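 active means mean inhibition above about 50% when retested at one dose, limit read from the data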
Large screens that a line does not name were inactive (follow-up assays come after a bar, where shown). Only some compounds are listed: those with a hit (about 2.6% of all), similar ones and a draw of the others.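 How the source made its calls, unless noted: active means mean inhibition above about 50% in the one-dose retest (limit read from the data); inactive means the rest.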

O=C(/C=C/c1ccccc1)Nc1ccc2c(c1)OCCO2	SENP6 block 74.3, SENP7 block 75.0, SENP8 block-2 66.9 | SENP8 conf 74.0 | SENP6 confirm 71.2 | SENP7 conf 87.7 | Casp3 SENP sel 64.7 | Luc interf 74.9
CCn1c(SCc2ccccc2Cl)nc2ccccc21	SENP6 block 58.9 | SENP8 conf inactive | SENP6 confirm inactive | SENP7 conf 71.2 | Casp3 SENP sel inactive | Luc interf inactive
Cc1ccc2nc(Br)c3c(c2c1)OC(CBr)C3 (stereo not drawn)	none
COc1ccc(CCNC(=O)C(NS(=O)(=O)c2cccc3nsnc23)C(C)C)cc1OC (stereo not drawn)	none
O=c1oc(-c2cccs2)nc2sc3c(c12)CCCCC3	SENP6 block 55.3 | SENP8 conf inactive | SENP6 confirm inactive | SENP7 conf inactive | Casp3 SENP sel inactive | Luc interf inactive
COc1ccccc1Cn1c(=S)[nH]c2cc(C(=O)N3CC(C)CC(C)C3)ccc2c1=O (stereo not drawn)	none (no result: SENP6 block, Platelet DG rel, SENP7 block, SENP8 block-2)
COc1ccc2oc(=O)c(C(=O)Nc3ccccc3C)cc2c1	SENP6 block 65, SENP7 block 74 | SENP8 conf inactive | SENP6 confirm inactive | SENP7 conf inactive | Casp3 SENP sel 50 | Luc interf inactive
CCN(Cc1nc(-c2cccc(C)c2)no1)C(=O)c1ccc2c(c1)OCO2	none
Cc1ccc2[nH]c(-c3cccc(N)c3)cc2c1	SENP7 block 70, SENP8 block-2 56 | SENP8 conf 57 | SENP6 confirm 77 | SENP7 conf 94 | Casp3 SENP sel inactive | Luc interf 53
O=C(NC1CCCCC1)C(c1ccccc1)N(Cc1ccco1)C(=O)c1csnn1 (stereo not drawn)	none
CSc1ccccc1NC(=O)Nc1cccc(F)c1	SENP6 block 85.7, SENP7 block 83.0, SENP8 block-2 69.3 | SENP8 conf 87.4 | SENP6 confirm 86.2 | SENP7 conf 97.6 | Casp3 SENP sel 79.3 | Luc interf 67.5
O=C(N/N=C/c1c(Cl)cccc1Cl)c1cccc(F)c1	none
CC(C)C[C@H](NC(=O)N1CCn2c1nc1ccccc12)C(=O)N[C@H](Cc1ccccc1)C(=O)O	none
Cc1ccccc1Nc1nc2ccccc2s1	SENP7 block 72, SENP8 block-2 68 | SENP8 conf 84 | SENP6 confirm 84 | SENP7 conf 95 | Casp3 SENP sel 69 | Luc interf 71
COc1cc(OC)cc(C(=O)OCC(=O)c2cc(C)n(CC3CCCO3)c2C)c1 (stereo not drawn)	SENP6 block 68.0 (no result: Platelet DG rel) | SENP8 conf 57.4 | SENP6 confirm inactive | SENP7 conf 78.8 | Casp3 SENP sel 52.8 | Luc interf inactive
CC(C)(C)c1cc(C(=O)N/N=C/c2ccc(-c3ccccc3[N+](=O)[O-])o2)n[nH]1	SENP6 block 52 | SENP8 conf inactive | SENP6 confirm inactive | SENP7 conf inactive | Casp3 SENP sel inactive | Luc interf inactive
CC1=C(C(=O)N(C(C)C)C(C)C)CC(CC(=O)NC(c2ccccc2)c2ccccc2)C(=O)N1Cc1ccc(F)cc1 (stereo not drawn)	none (no result: SENP6 block, Platelet DG rel, SENP7 block, SENP8 block-2)
O=C(N/N=C/c1cc2c(cc1Cl)OCO2)c1ccccn1	SENP6 block 65.8 | SENP8 conf inactive | SENP6 confirm inactive | SENP7 conf inactive | Casp3 SENP sel 51.9 | Luc interf inactive
O=C(O)c1ccc(N/N=C/c2cccc(C(F)(F)F)c2)cc1	SENP6 block 74, SENP8 block-2 66 | SENP8 conf 80 | SENP6 confirm 70 | SENP7 conf 95 | Casp3 SENP sel inactive | Luc interf 90
O=[N+]([O-])c1ccc(O)c(/C=N/Nc2ccccc2Cl)c1	SENP6 block 50, SENP7 block 50 | SENP8 conf inactive | SENP6 confirm inactive | SENP7 conf inactive | Casp3 SENP sel inactive | Luc interf inactive
CCCc1nnc(SCC(=O)O)n1CC	none
Cc1ccc(C(=O)CC(c2cccs2)S(=O)(=O)c2ccc(C)cc2)cc1 (stereo not drawn)	SENP6 block 62, SENP7 block 63 | SENP8 conf inactive | SENP6 confirm inactive | SENP7 conf inactive | Casp3 SENP sel inactive | Luc interf inactive
Cc1ccsc1/C=N/NC(=O)CNC(=O)c1ccccc1	none
Cc1oc(-c2ccc(Cl)cc2)cc1C(=O)O	SENP6 block 96, SENP7 block 94, SENP8 block-2 97 | SENP8 conf 99 | SENP6 confirm 100 | SENP7 conf 102 | Casp3 SENP sel 92 | Luc interf 91
c1ccc(C2=Nc3ccccc3OC2)cc1	none
Oc1ccc(-c2csc(-c3ccccc3)n2)cc1O	SENP6 block 54 | SENP8 conf 60 | SENP6 confirm 56 | SENP7 conf 73 | Casp3 SENP sel inactive | Luc interf 68
COC(=O)/C=c1\sc2ncnn2c1=O	SENP6 block 84.9 | SENP8 conf inactive | SENP6 confirm inactive | SENP7 conf inactive | Casp3 SENP sel inactive | Luc interf inactive
Cc1cc(-c2nnc(CCC(=O)NC(C)c3ccc(F)cc3)o2)no1 (stereo not drawn)	none
O=C(c1nc2ccc(Cl)cn2c1CN1CCC[C@H]1CO)N1CCc2ccccc2C1	none (no result: SENP6 block, Platelet DG rel, SENP7 block, SENP8 block-2)
N/C(=N\OC(=O)CC1CCCCC1)c1cccc(Br)c1	none
